In article PMC2745822 (The Journal of pharmacology and experimental therapeutics, 2008):
Several values for one entry are separate records, joined by “and”; a condition that tells them apart may be missing. Identical values can stand only once. Like-named read-outs stand apart in the source and are kept apart here.

What was measured:
[1] = system: amphetamine-induced hyperlocomotion in rats; settings: ref Stanhope et al., 2001; cited from earlier work
[2] = ref Bodick et al., 1997; Shekhar et al., 2001, 2008; cited from earlier work
rat M4 mAChR [3] = target: T1, rat M4 mAChR (Rattus norvegicus, UniProt P08485); assay type: cell-based; settings: compound alone
T1 sequence (P08485 1-478): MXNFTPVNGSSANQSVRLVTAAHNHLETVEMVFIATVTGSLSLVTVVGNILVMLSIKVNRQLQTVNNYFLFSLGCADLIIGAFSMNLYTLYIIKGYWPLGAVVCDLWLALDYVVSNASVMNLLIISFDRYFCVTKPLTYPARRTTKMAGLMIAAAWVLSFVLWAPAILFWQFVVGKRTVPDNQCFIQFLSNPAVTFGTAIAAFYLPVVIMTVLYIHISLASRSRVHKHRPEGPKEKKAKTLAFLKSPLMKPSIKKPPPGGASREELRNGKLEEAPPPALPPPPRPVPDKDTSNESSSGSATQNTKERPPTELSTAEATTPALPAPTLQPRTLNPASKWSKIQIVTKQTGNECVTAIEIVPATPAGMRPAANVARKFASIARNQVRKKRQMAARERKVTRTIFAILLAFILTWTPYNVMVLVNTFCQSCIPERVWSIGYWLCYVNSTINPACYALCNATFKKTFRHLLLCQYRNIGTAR

rM4 receptor [4] = target: T2, rM4 receptor (Rattus norvegicus, UniProt P08485); experiment: [3H]NMS equilibrium radioligand binding, membranes from rM4-expressing CHO cells; settings: 0.1 nM [3H]NMS; concentrations up to 30 µM
T2 sequence (P08485 1-478): T1 sequence (P08485 1-478)

[5] = system: panel of 68 discrete GPCRs, ion channels, transporters, and enzymes; experiment: MDS Pharma LeadProfiling Screen radioligand binding panel; settings: 10 µM; for VU0152099 with the single exception of GABAA receptors
[6] = Formulation into homogeneous dosing solution; assay type: physicochemical; settings: vehicles acceptable for in vivo studies
Outline: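 Test compound was jet-milled to uniform nanoparticles before vehicle formulation. It was then dissolved at 56.6 mg/ml in 10% Tween 80 in double-deionized water, with pH adjusted to about 7.0 using 1 N NaOH. The mixture was sonicated until a uniform homogeneous solution formed, for intraperitoneal dosing.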

[7] = Brain and plasma exposure pharmacokinetic profiling; assay type: in vivo, rat; settings: male rats, 56.6 mg/kg i.p.; mean ± S.E.M., n = 3
Outline: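 Male Sprague-Dawley rats (225–250 g), fasted overnight. Test compound dissolved at 56.6 mg/ml in 10% Tween 80/water, pH ~7.0 (1 N NaOH), sonicated, and given at 56.6 mg/kg i.p. Brain and trunk plasma taken at 0.5, 1, 2 and 4 h, three rats per time point. Brain homogenized in acetonitrile/methanol and plasma precipitated with acidified acetonitrile, both with internal standard. Analyzed by positive-ESI LC-MS-MS, linear 50 ng/ml–100 µg/ml. AUC0-∞ by trapezoidal method.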

[8] = system: amphetamine-induced hyperlocomotion in rats; experiment: Amphetamine-induced hyperlocomotion; assay type: in vivo, rat; settings: 56.6 mg/kg i.p., 30-min pretreatment; 1 mg/kg s.c. amphetamine; 60 min
[9] = system: motor performance in rats; experiment: Rotorod test; assay type: in vivo, rat; settings: 30, 56.6, or 100 mg/kg i.p., 30-min pretreatment
Outline: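 Rats got one 120-s training trial, then two 85-s trials about 10 min apart, on a 7.5-cm rod turning at a constant 20 rpm. They were pretreated i.p. for 30 min with vehicle or test compound (30, 56.6 or 100 mg/kg, salt form, 1.0 ml/kg in 10% Tween 80/water, pH ~7.0). Time on the rod was recorded, capped at 85 s. Analysis was one-way ANOVA with Dunnett's test versus vehicle.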

[10] = target: T3, human M4 muscarinic receptor (Homo sapiens, UniProt P08173); settings: in presence of compound
T3 sequence (P08173 1-479): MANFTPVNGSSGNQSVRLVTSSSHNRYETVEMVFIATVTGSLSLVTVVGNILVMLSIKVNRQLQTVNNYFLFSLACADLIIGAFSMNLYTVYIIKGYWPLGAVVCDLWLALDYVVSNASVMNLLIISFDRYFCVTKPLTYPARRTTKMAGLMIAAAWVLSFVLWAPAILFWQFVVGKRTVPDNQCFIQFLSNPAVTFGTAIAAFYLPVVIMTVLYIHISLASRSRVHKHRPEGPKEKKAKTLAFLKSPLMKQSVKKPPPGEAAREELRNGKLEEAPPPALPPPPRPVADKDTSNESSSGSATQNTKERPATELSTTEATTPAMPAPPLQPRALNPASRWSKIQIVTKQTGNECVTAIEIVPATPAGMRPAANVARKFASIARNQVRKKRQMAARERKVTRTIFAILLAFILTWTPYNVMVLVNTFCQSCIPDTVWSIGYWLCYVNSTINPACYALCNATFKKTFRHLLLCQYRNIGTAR

rat M4 mAChR [11] = target: T1, rat M4 mAChR; settings: ref Shirey et al., 2008, cited from earlier work
rM4 receptor [12] = target: T2, rM4 receptor; settings: ref Shirey et al., 2008; cited from earlier work
[13] = ref Shirey et al., 2008; cited from earlier work
other mAChR subtypes = settings: ref Shirey et al., 2008; cited from earlier work

CCCCCCOc1nsnc1C1=CCCN(C)C1 [xanomeline, 3-[3-hexyloxy-1,2,5-thiadiazo-4-yl]-1,2,5,6-tetrahydro-1-methylpyridine]
effect on amphetamine-induced hyperlocomotion [1]: reversal of amphetamine-induced hyperlocomotion in rats
clinical efficacy [2]: demonstrated efficacy as both a cognition-enhancing agent and an antipsychotic agent

COc1ccc(CNC(=O)c2sc3nc(C)cc(C)c3c2N)cc1 [VU0152100, 3-amino-N-(4-methoxybenzyl)-4,6-dimethylthieno[2,3-b]pyridine carboxamide]
response in the absence of an ACh EC20 (agonist activity) (rat M4 mAChR [3]): neither VU0152099 nor VU0152100 elicited a response
displacement of [3H]NMS (rM4 receptor [4]): neither M4 PAM displaced
displacement of binding, all targets tested [5]: less than 50%
formulation into homogeneous dosing solution [6]: afforded homogeneous dosing solutions in multiple vehicles acceptable for in vivo studies
Mean AUC (0-∞) brain [7]: 5726.35 ± 694.68 ng·h/g
Mean AUC(0-∞) plasma [7]: 6570.35 ± 235.87 ng·h/mL
t1/2 brain [7]: 1.12 ± 0.01 h
t1/2 plasma [7]: 1.62 ± 0.69 h
effect on amphetamine-induced hyperlocomotion [8]: produced robust decreases in amphetamine-induced hyperlocomotion
effect on performance in the rotorod test [9]: had no effect on performance in the rotorod test
maximal response to ACh [10]: approximately 130%

Cc1cc(C)c2c(N)c(C(=O)NCc3ccc(Cl)cc3)sc2n1 [VU10010, 3-amino-N-(4-chlorobenzyl)-4,6-dimethylthieno[2,3-b]pyridine-2-carboxamide]
formulation into homogeneous dosing solution [6]: unable to formulate VU10010 into a homogeneous solution in any acceptable vehicle
EC50 (rat M4 mAChR [11]; read-out: M4 EC50): ~400 nM
potentiation (-fold shift) of the M4 ACh CRC (rat M4 mAChR [11]): 47 fold
decrease in the ACh Ki (rM4 receptor [12]): 14 fold
log P [13]: ~ 4.5 and 4.5
activation of the other mAChR subtypes (other mAChR subtypes): causes no activation of the other mAChR subtypes
